Broadly, the IC50 is the point on the concentration scale where inhibition reaches its midpoint. Broadly, the CL/F is the apparent clearance, not corrected for the fraction that reaches the circulation. The half-life is the time in which the quantity being followed falls by half. Read a high half-life as slow decline. As usually defined, the bioavailability is dose-corrected exposure relative to a reference, in per cent. The term Kp denotes tissue or fluid exposure divided by exposure in the circulation.

Data on nine molecules can be found in ChEMBL document CHEMBL1287768, “Synthesis and pharmacological characterization of 5-phenyl-2-[2-(1-piperidinylcarbonyl)phenyl]-2,3-dihydro-1H-pyrrolo[1,2-c]imidazol-1-ones: a new class of Neuropeptide S antagonists” (Bioorg Med Chem Lett, 2010).

The target in one data set is T1, Neuropeptide S receptor (Homo sapiens, UniProt Q6W5P4).
T1 sequence (Q6W5P4 whole entry): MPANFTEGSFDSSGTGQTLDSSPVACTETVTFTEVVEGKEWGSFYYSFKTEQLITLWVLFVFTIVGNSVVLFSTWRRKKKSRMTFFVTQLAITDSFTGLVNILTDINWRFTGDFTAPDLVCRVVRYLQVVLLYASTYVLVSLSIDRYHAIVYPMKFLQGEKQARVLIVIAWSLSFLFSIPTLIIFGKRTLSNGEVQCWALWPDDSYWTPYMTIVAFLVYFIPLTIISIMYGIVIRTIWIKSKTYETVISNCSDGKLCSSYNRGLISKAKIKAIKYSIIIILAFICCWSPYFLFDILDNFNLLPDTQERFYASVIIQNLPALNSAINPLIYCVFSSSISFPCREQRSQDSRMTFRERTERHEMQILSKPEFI
The data set can be described thus: Antagonist activity at human recombinant GPR154 receptor expressed in HEK293 cells assessed as inhibition of neuropeptide S-induced increase of intracellular calcium level by FLIPR assay. Format: functional, cell-based. Put shortly: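 Transient expression of human GPR154 in HEK293; cells seeded 18.000/well, 24 h at 37 °C, 5% CO₂. Fluo-4-AM loading 1 h at 37 °C, HBSS wash. Calcium rise evoked by EC₈₀ Neuropeptide S, read by FLIPR; response normalised to 30 nM NPS maximum (max minus min RFU); pIC₅₀ by nonlinear regression.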
Background: Calcium flux is commonly read through the fluorescence of an indicator in the cells.

The target in another data set is T2, Cytochrome P450 1A2 (Homo sapiens, UniProt P05177).
T2 sequence (P05177 whole entry): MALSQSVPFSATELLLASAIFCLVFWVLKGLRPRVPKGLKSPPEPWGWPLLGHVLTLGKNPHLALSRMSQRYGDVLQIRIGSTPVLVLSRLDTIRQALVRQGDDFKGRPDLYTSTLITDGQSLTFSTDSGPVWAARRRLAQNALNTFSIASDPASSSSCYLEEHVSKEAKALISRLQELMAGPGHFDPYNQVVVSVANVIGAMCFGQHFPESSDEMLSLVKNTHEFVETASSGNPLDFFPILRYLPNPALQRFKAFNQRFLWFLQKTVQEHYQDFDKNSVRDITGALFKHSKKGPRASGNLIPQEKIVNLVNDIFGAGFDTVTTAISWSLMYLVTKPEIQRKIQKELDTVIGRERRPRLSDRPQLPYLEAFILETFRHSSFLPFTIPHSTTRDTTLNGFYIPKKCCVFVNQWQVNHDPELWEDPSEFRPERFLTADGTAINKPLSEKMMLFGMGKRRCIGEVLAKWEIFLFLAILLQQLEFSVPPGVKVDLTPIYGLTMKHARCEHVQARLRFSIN
Nature of the data set: Inhibition of CYP1A2. Format: ADME.

The target of another data set is Cytochrome P450 2C9 (Homo sapiens, UniProt P11712). Nature of the data set: Inhibition of CYP2C9. In kind it is ADME.
Sequence of Cytochrome P450 2C9 (P11712 whole entry): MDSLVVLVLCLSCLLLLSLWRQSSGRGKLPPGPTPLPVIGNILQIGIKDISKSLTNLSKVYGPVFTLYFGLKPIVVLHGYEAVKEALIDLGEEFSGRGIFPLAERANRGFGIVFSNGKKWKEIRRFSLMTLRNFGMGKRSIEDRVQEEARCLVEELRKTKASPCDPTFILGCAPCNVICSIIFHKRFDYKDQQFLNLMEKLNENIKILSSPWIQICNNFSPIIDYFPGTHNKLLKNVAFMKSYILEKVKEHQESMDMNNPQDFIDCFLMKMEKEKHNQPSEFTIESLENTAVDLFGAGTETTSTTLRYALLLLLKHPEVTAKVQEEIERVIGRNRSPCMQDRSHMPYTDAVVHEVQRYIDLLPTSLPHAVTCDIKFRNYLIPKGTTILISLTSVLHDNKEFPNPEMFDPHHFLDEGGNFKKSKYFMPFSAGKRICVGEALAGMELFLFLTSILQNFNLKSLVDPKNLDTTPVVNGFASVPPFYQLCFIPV
A further data set deals with Cytochrome P450 2C19 (Homo sapiens, UniProt P33261). Nature of the data set: Inhibition of CYP2C19. Format: ADME.
Sequence of Cytochrome P450 2C19 (P33261 whole entry): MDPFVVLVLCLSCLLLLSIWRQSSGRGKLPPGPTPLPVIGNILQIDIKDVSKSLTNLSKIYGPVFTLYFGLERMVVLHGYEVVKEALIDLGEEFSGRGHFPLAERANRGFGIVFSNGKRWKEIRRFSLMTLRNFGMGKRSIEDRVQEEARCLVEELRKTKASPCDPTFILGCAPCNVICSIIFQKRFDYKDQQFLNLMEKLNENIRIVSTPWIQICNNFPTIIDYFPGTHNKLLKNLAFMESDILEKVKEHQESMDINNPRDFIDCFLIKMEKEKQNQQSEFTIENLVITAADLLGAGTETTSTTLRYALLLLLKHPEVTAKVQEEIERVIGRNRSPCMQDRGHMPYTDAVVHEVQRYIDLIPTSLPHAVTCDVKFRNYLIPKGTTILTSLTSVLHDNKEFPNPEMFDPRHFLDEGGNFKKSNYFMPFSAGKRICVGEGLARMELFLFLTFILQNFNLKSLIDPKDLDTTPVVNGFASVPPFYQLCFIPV
Another data set deals with Cytochrome P450 2D6 (Homo sapiens, UniProt P10635). The data set can be described thus: Inhibition of CYP2D6. Format: ADME.
Sequence of Cytochrome P450 2D6 (P10635 whole entry): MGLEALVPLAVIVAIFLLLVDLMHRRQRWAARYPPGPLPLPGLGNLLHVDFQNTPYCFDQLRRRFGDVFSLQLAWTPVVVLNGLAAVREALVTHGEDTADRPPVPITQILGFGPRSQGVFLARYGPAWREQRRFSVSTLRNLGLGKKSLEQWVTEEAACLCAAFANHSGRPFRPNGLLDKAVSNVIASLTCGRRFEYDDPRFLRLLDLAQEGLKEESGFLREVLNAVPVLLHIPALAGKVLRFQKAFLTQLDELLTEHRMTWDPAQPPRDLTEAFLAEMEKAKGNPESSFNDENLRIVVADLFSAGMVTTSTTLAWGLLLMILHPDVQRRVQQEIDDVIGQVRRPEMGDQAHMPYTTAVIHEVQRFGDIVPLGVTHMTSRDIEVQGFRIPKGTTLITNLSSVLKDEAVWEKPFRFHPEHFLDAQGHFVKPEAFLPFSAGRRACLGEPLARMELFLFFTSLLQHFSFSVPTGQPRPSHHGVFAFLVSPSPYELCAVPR
The target of the next data set is Cytochrome P450 3A4 (Homo sapiens, UniProt P08684). Nature of the data set: Inhibition of CYP3A4. Format: ADME.
Sequence of Cytochrome P450 3A4 (P08684 whole entry): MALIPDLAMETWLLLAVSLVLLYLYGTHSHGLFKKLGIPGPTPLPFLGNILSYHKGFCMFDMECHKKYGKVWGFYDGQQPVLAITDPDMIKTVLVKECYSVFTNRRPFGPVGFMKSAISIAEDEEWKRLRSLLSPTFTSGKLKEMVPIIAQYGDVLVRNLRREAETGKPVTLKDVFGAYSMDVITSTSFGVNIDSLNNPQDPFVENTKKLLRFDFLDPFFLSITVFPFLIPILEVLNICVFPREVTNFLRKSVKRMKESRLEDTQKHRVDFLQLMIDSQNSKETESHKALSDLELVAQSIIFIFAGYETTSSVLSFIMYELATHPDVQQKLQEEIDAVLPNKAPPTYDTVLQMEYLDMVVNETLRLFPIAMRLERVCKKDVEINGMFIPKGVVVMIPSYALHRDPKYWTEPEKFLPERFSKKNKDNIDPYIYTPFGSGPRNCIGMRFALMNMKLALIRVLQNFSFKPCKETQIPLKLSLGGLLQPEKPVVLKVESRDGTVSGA
For data set [1], the system named is Liver microsomes. The data set can be described thus: Intrinsic clearance in human liver microsomes assessed per gram of protein. In kind it is ADME, Microsome.
Data set [2] deals with Liver microsomes. The data set can be described thus: Intrinsic clearance in rat liver microsomes assessed per gram of protein. In kind it is ADME, Microsome. On the technique in general: Liver microsomes are a subcellular fraction often used to study metabolism.
Data set [3] is described as follows: Clearance in rat blood at 1 mg/kg, po. Details: dose 1 mg/kg, route oral. In kind it is ADME, organism-based. Put shortly:
(§1)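 Rat, single oral 1 mg/kg in 5% DMSO + 0.5% HPMC in water; blood sampled for clearance, half-life, distribution volume and oral bioavailability.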

The nature of data set [4]: Half life in rat at 1 mg/kg, po. In kind it is ADME, organism-based. Also on record: dose 1 mg/kg, route oral. As to conditions: in vivo. Put shortly: as §1
The subject of the next data set is Rattus norvegicus. Nature of the data set: Volume of distribution in rat at 1 mg/kg, po. Format: ADME, organism-based. Details: dose 1 mg/kg, route oral. The conditions noted are these: in vivo. Put shortly:
as §1

Data set [5] is described as follows: Bioavailability in rat at 1 mg/kg, po. In kind it is ADME, organism-based. The conditions noted are these: in vivo. The essentials: as §1
The nature of data set [6]: Ratio of drug level in brain to blood in rat at 1 mg/kg, po. In kind it is ADME, organism-based. Also on record: dose 1 mg/kg, route oral. Put shortly: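 Rats received a single oral dose of 1 mg/kg, formulated in 5% DMSO + 0.5% HPMC in water. Drug levels were measured in blood and brain, and the brain/blood ratio was calculated from them. The work followed European directive 86/609/EEC.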

Consider `O=C(Nc1ccccc1C(=O)N1CCCCC1)c1ccc(-c2ccccc2)o1`, for which the IC50 on Neuropeptide S receptor is 31.6 nM.

On to `O=C(Nc1ccccc1C(=O)N1CCCCC1)c1cccc(-c2ccccc2)n1`, for which, on Neuropeptide S receptor, the IC50 was 20 nM.

Regarding `O=C(Nc1ccccc1C(=O)N1CCCCC1)c1ccc(-c2ccccc2)s1`, the IC50 at Neuropeptide S receptor is 794 nM.

In the case of `O=C(Nc1ccccc1C(=O)N1CCCCC1)c1cccc(-c2ccccc2)c1`, the IC50 on Neuropeptide S receptor is 251 nM.

As to `O=C(Nc1ccccc1C(=O)N1CCCCC1)c1ccc(-c2ccccc2)[nH]1`, the IC50 on Neuropeptide S receptor is over 5010 nM.

For the molecule `O=C(c1ccccc1N1CCCn2c(ccc2-c2ccccc2)C1=O)N1CCCCC1`, the IC50 on Neuropeptide S receptor is over 5010 nM.

As for `O=C(c1ccccc1N1CCn2c(ccc2-c2ccccc2)C1=O)N1CCCCC1`, the IC50 on Neuropeptide S receptor was over 5010 nM.

Take `O=C(c1ccccc1N1Cn2c(ccc2-c2ccccc2)C1=O)N1CCCCC1`: the IC50 is 10 nM on Neuropeptide S receptor; over 5000 nM against Cytochrome P450 1A2; over 5000 nM on Cytochrome P450 2C9; over 5000 nM on Cytochrome P450 2C19; over 5000 nM against Cytochrome P450 2D6; over 5000 nM against Cytochrome P450 3A4. For the same molecule, the values for the CL in the data set on Liver microsomes [1] and in the data set on Liver microsomes [2] were 6.9 mL/min/g and 26.3 mL/min/g, respectively. The molecule further registered an apparent clearance (CL/F) in data set [3] of 69 mL/min/kg. Besides, in data set [4], the half-life is 42 min. The molecule further registered a Vd in the data set on Rattus norvegicus of 2.4 L/kg. The same molecule gave a bioavailability in [5] of 1%. The Kp in [6] turned out to be 0.3.

On to `O=C(NCc1ccccc1)N1CCN2C(=O)OC(c3ccccc3)(c3ccccc3)C2C1` (stereo unspecified), for which the IC50 at Neuropeptide S receptor was 2 nM.
